Screening data deposited in PubChem BioAssay by several laboratories.
Rows were chosen to be rich in hits. Some 4.1% of all compounds tested hit in one or more screens of this group.
FLuc act counter – affects firefly luciferase, flagging false hits in luciferase stimulation screens | P08659 | ATPlite luciferase biochemical, luminescence, 10 min; 0 = ATP-free wells, 1 = DMSO control | activation factor at 10 µM | 200,000 tested, under 10 active;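 active = luciferase activation factor, scaled between plate controls, of at least 2 with compound at 10 µM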
Target sequence (P08659 whole entry, looked up): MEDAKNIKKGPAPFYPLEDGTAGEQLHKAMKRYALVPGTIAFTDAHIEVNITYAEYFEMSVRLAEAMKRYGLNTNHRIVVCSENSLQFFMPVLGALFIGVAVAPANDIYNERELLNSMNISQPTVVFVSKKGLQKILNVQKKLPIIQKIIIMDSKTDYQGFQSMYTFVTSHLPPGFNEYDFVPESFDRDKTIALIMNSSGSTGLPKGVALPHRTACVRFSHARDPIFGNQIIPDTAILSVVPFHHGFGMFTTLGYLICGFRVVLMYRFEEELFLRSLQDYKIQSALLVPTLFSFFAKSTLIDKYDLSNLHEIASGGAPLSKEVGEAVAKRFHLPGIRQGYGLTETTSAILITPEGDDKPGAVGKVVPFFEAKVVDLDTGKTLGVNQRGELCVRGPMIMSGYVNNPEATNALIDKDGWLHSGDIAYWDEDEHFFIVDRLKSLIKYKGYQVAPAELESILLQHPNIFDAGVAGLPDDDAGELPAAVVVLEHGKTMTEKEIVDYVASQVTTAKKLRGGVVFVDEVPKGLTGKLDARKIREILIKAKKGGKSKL
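System: cell-free luciferase reagent; medium: PBS as buffer for the ATP substrate; doses: test compounds dosed from 2 mM stocks in 100% DMSO; incubation: 10 min, room temperature; measured by: luminescence from luciferase reaction; read-out: luciferase activation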
FLuc inh counter – counter-screen for luciferase assay inhibitors: firefly luciferase inhibition. P08659. ATPLite firefly luciferase biochemical luminescence, 10 min. AID 1006. inhibition, % at 10 µM. hit rate 1.5% among 200,000;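 active = inhibition above about 50% when tested at 10 µM, limit read from the data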
STAT1 activator – increases IFN-gamma driven STAT1 reporter signal | NIH 3T3 STAT1-luciferase reporter, luminescence; 100% = IFN-gamma alone, no compound | activation (% of control), % at 5.5 µM | hit rate 2.6% among 200,000;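 active = activation above the screen-wide mean activation plus 3 SD, cut at about 130% in these data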;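 also: raw ratio to IFN-gamma control signal so 100% means no change and 0% no light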
APP 5'UTR act – activates APP 5'UTR luciferase reporter; SH-SY5Y APP 5'UTR luciferase reporter, luminescence; zero percent = DMSO vehicle wells; activation, % at 2 µM; hit rate 1% among 190,000; AID 1276;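 active = activation above a set limit, based on mean plus 3 SD of controls, cut at about 140% in these data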
NF-kB expr up – compounds increasing NF-kB expression in human neuronal cells; NF-kB reporter expression; active compounds read high; fold change at 12.5 µM; hit rate 1.6% among 190,000; AID 1239; in the data active = fold change above about 3.3
STAT1 activ conf – STAT1 activation, confirmation assay; shares compounds with STAT1 activator; NIH 3T3 STAT1-luciferase reporter, IFN-gamma potentiation, luminescence; 100% = IFN-gamma EC80 alone, no compound; activation (% of control), % at 5.7 µM; hit rate 97% among 1,200; AID 1262;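 active = activation above a set limit carried over from the earlier primary STAT1 screen, cut at about 140% in these data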;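 also: simple ratio to median IFN-gamma plus DMSO wells so 0% means no light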
NFkB act – counter-screen for STAT1 activators: NF-kappaB activation; shares compounds with STAT1 activator; HEK293T NF-kB luciferase reporter, TNF-alpha stimulated, luminescence; 100% = TNF-alpha with vehicle only; activation (% of control), % at 5.7 µM; hit rate 43% among 1,200;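 active = activation above the mean of solvent-only control wells plus 3 SD, set per campaign, cut at about 130% in these data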;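 also: TNF-alpha given at a submaximal dose yielding about 80% of full reporter signal; values are well signal over median control so 100% means no change and 0% no light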
STAT3 act 2 – human STAT3 activation in STAT1 activator counter-screen. activation (% of control), % at 5.7 µM. hit rate 46% among 1,200. U3A cells STAT3-luciferase reporter, IL-6, luminescence; cells lack STAT1; 100 = IL-6 alone, no compound effect. shares compounds with STAT1 activator. AID 1316;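 active = activation above the solvent-only control well mean plus 3 SD, set per plate batch, cut at about 110% in these data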;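 also: 0% = no luminescence and 100% = median IL-6 plus DMSO wells; higher means more STAT3 reporter activation so hits are non-selective activators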
* marks the source's active call; other numbers are inactive results; . = no result given.

SMILES | FLuc act counter | FLuc inh counter | STAT1 activator | APP 5'UTR act | NF-kB expr up | STAT1 activ conf | NFkB act | STAT3 act 2
O=C(NCc1ccccc1)c1cc(-c2ccco2)on1 | 1 | 2 | 107 | 12 | 1.7 | . | . | .
C/C(=N\NC(=O)C1(C)CC1(Br)Br)c1ccc(NC(=O)C2CCC2)cc1 (stereo unspecified) | 1 | -4 | 97 | -10 | 1 | . | . | .
CC(=O)Oc1oc(-c2ccccc2)nc1C=Nc1ccccc1 | 1.1 | -6 | 105 | 19 | 1.3 | . | . | .
Cc1ccsc1/C=N/NC(=O)c1sccc1C | 0.7 | 28 | 153* | 136* | 3.2 | 173* | 130 | 112*
COc1ccccc1Nc1nc(-c2cccs2)cs1 | 0.9 | 6 | 171* | 28 | 5.7* | 203* | 143* | 165*
CC1=CC(c2ccccc2)=Nc2ccc(C)cc2N1 | 0.6 | 45 | 165* | 182* | 5.4* | 202* | 130 | 131*
O=C(NC1=NCCS1)c1csc2ccccc12 | 0.4 | 55* | 152* | 105 | 6.8* | 199* | 126 | 118*
C/C(=N\NC(=O)c1ccco1)c1ccc(NC(=O)c2cccs2)cc1 | 1 | 3 | 154* | 58 | 1.1 | 111 | 119 | 98
CCOC(=O)c1c(C)[nH]c(C(=O)OCCOc2ccccc2C)c1C | 0.9 | 7 | 159* | 118 | 3.4* | 183* | 125 | 123*
COc1ccc2nc(Nc3nc4cc5c(cc4s3)OCO5)sc2c1 | 1 | 2 | 108 | -10 | 1.1 | . | . | .
COC(=O)c1ccc(COc2ccccc2/C=C(\C#N)C(=O)Nc2ccc(C)cc2)cc1 | 1 | 4 | 151* | 19 | 1.1 | 195* | 135* | 106
COc1ccc2nc(Nc3ccccc3)sc2c1 | 0.2 | 77* | 151* | 111 | 8.1* | 200* | 138* | 99
O=C(NNc1cccc(Cl)n1)Nc1cccc(Cl)c1 | 1.1 | -7 | 97 | -2 | 1.1 | . | . | .
O=C(Nc1cnc2ccccc2c1)c1ccco1 | 0.8 | 23 | 152* | 157* | 6.2* | 183* | 105 | 90
c1ccc(CC2CCN(c3ncnc4sccc34)CC2)cc1 | 1 | 2 | 75 | 25 | 1.7 | . | . | .
Cc1ccc(NC(=O)c2ccc([N+](=O)[O-])cc2Cl)nc1 | 0.6 | 41 | 136* | 74 | 1.7 | . | . | .
COC(=O)C(C)Oc1ccc(-c2nccc(-c3cccs3)n2)cc1 (stereo unspecified) | 1 | 5 | 117 | 0 | 1.4 | . | . | .
COc1ccc(C(=O)NCCSc2ccccc2)cc1 | 0.5 | 48 | 157* | 128 | 5.7* | 193* | 96 | 112*
COc1ccc(C(=O)NCC(=O)OCC(=O)NCCC2=CCCCC2)cc1 | 1 | -3 | 102 | 17 | 1.1 | . | . | .
Cc1cccc2c1[nH]c1nc(N/N=C\c3ccco3)nnc12 | 1 | 2 | 106 | 12 | 1.1 | . | . | .
COc1ccccc1N1CCN(C(=O)c2oc3cc(C)c(C)cc3c2C)CC1 | 1 | -2 | 108 | 4 | 0.96 | . | . | .
CCCNC(=O)c1ccc(Cn2cc(C(F)(F)F)ccc2=O)cc1 | 1.1 | -6 | 99 | -5 | 0.85 | . | . | .
COc1ccc(-c2cc(=O)c3ccccc3s2)cc1 | 0.3 | 67* | 179* | 134 | 5.6* | 223* | 136* | 120*
O=C(c1cc(Sc2ccc(Cl)cc2)nc2ccccc12)N1CCN(c2ccccn2)CC1 | 1 | 3 | 99 | -4 | 0.86 | . | . | .
O=C(COc1ccc(C(F)(F)F)cc1[N+](=O)[O-])Nc1cccc(C(F)(F)F)c1 | 1.1 | -5 | 94 | -4 | 1.6 | . | . | .
COc1ccc(S(=O)(=O)CCC(=O)NCCc2ccc(S(N)(=O)=O)cc2)cc1 | 1 | 2 | 101 | -8 | 1.2 | . | . | .
